Reference: ChEMBL document CHEMBL4513216, “Probing the Open Global Health Chemical Diversity Library for Multistage-Active Starting Points for Next-Generation Antimalarials” (ACS Infect Dis, 2020)

Assay: Toxicity liver stage against HepG2, at 10uM
Type: cell-based
Set-up: test concentration 10 uM, cell line HepG2-A16-CD81EGFP
Conditions: human, HepG2-A16-CD81EGFP cells; read-out: INHIBITION
Procedure, shortened: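 Uninfected HepG2-A16-CD81EGFP cells, 3 × 10^3 per well, 1536-well, plated on prespotted compound at 10 μM final, parasite-free screening media added to match infected plates; puromycin 10 μM positive, DMSO 0.5% negative; run in parallel with 48 h PbLuc assay at 37 °C, 5% CO2; viability by CellTiter-Glo luminescence, normalized to controls.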

| Structure (SMILES) | cytotoxicity at 10 µM |
| --- | --- |
| CCCOc1cc(C)c2c(c1C)C[C@H]([C@H](C)C(=O)O)CC2 | -4.19% |
| COc1ccc(CN2CCOC[C@H](OCC(=O)N(C)C)C2)cc1 | 0.552% |
| c1cc(-c2nnc([C@H]3CCNC3)o2)ccn1 | 4.82% |
| COc1ccc(C2CCCN2C(=O)c2cc(C(C)C)on2)cc1 (stereo unspecified) | 0.462% |
| O=C(N[C@H]1CCCC[C@@H]1O)c1ccc2nc(-c3ccccc3)[nH]c2c1 | 0.822% |
| Cc1csc2cc(C(=O)NC3CCCC3)cnc12 | 3.13% |
| O=c1n(Cc2ccc(C(F)(F)F)cc2)nc2ncccn12 | -4.06% |
| CN(C)c1cccc(C(=O)NCC(O)c2cccs2)c1 (stereo unspecified) | 16.6% |
| CN(C)c1ncc(NC(=O)c2ccccc2C(F)(F)F)cn1 | -9.66% |
| Cc1ccc(C(=O)N2C[C@H]3CNC[C@H]3C2)cn1 | -1.16% |
| CC(C)CN1CCNC(=O)C12CCN(S(=O)(=O)c1ccc(F)cc1)CC2 | -3.16% |
| CCn1cc2c(n1)C(COCC1CC1)CN(C(=O)c1ccco1)C2 (stereo unspecified) | 17.6% |
| CC(C)N1CCC2(CC1)CN(C)C(=O)C[C@H]2C(F)(F)F | -160% |
| Cc1cnc(N2Cc3nccn3CC(Cn3nc(C)nc3C)C2)nc1 (stereo unspecified) | -144% |
| Cc1nnn2c1COCC(CNC(=O)c1ccnnc1)C2 (stereo unspecified) | -1.35% |
| O=C(C1CCOC1)N1CCc2ncnc(-c3cccnc3)c2CC1 (stereo unspecified) | -3.13% |
| CN1C(=O)C(c2cccnc2)CC12CCN(C(=O)c1ccc[nH]1)CC2 (stereo unspecified) | -0.19% |
| O=C(NCC1CCN(C(=O)c2ccoc2)CC1)c1ccccc1Br | -12.3% |
| CC1CCN(C(=O)c2cnn3c(-c4ccco4)ccnc23)CC1 | 8.77% |
| Cc1cccc(NC(=O)c2ccc(OCc3nnnn3C)cc2)n1 | -34.1% |
| CN1CCCC1c1cncc(C(=O)NCC2CC2)n1 (stereo unspecified) | -8.41% |
| COCCNc1nnc(-c2ccc(C)nc2)s1 | -8.55% |
| CN(C)c1cc(C2CCCN2C(=O)c2ccc(=O)n(C)c2)ccn1 (stereo unspecified) | -23.9% |

| Structure (SMILES) | cytotoxicity at 10 µM |
| --- | --- |
| O=C(c1ncccn1)N1C[C@@H]2CC[C@H](Oc3cccc(F)c3)[C@@H]2C1 | -27.5% |
| Cc1c(C2CCCN(C(=O)c3cccnc3)C2)n2c(nc1=O)CCC2 (stereo unspecified) | -17.1% |
| CCN1CCOC(CNCc2cnc(N(CC)CC)s2)C1 (stereo unspecified) | 0.598% |
| COCc1ccccc1NC(=O)c1ccoc1 | -2.17% |
| Cn1cc(NC(=O)N2CCCC2c2ccccn2)ccc1=O (stereo unspecified) | -3.83% |
| COC(=O)c1occc1Cn1cc(Br)cn1 | -5.63% |
| N#Cc1ccc(SCCC(=O)Nc2ccc(CC(N)=O)cc2)cc1 | -5.25% |
| O=C(Cn1cnc2ccsc2c1=O)c1ccc2c(c1)OCCO2 | 3.1% |
| CCN(CC)c1nc2sc(C(=O)N3CCNC(=O)C3)cc2s1 | -4.29% |
| Cn1nc2c(cc1=O)CN(c1nc3ccccc3s1)CC2 | 2.89% |
| Cc1nc(-c2nnc[nH]2)sc1C(=O)N1CCCC1c1cccs1 (stereo unspecified) | 11.1% |
| O=C(NCc1ccc(-n2cncn2)nc1)N(CC1CCOC1)C1CC1 (stereo unspecified) | 1.74% |
| COc1cc(CNC(=O)Nc2nncs2)ccc1O | -6.29% |
| O=C(NCCN1CCOCC1)NCc1cccnc1-n1cccn1 | -2.22% |
| CC(O)CC(C)(C)CNC(=O)Nc1cnn(-c2ccccc2F)c1 (stereo unspecified) | -3.27% |
| CN(CCCNC(=O)CN1CCS(=O)(=O)CC1)c1ccccc1 | -4.65% |
| CNC(=O)c1cccc(NC(=O)NCc2ccc(SC)cc2)c1C | -4.44% |
| CCOc1ccc(NC(=O)NC2CCc3nc(C)nn3C2)cc1Cl (stereo unspecified) | -3.81% |
| Cc1nc(CN2CCN(C(=O)CC(C)(C)c3ccccc3)CC2)no1 | -1.96% |
| Cc1ncc2c(n1)CN(CC(O)COc1ccc(C#N)cc1)CC2 (stereo unspecified) | 7.45% |
| CCc1ccc(C(=O)Nc2ccc(CC3CC(=O)NC3=O)cc2)s1 (stereo unspecified) | -0.95% |
| COc1ccnc(NC(=O)c2cscn2)c1 | 9.72% |
| CCC(=O)N1CSCC1C(=O)N(C)CCc1ccccc1 (stereo unspecified) | 19.5% |

| Structure (SMILES) | cytotoxicity at 10 µM |
| --- | --- |
| CSc1ccc(NC(=O)NCC(O)C(C)C)cc1F (stereo unspecified) | 6.93% |
| COCCN(C)C(=O)Nc1ccn(-c2cccc(C(F)(F)F)c2)n1 | -2.16% |
| Cc1ccc(C(C)(O)CNC(=O)c2sccc2Br)o1 (stereo unspecified) | 4.77% |
| CN(C(=O)CNc1ccc(C#N)cc1)C1CCCCC1 | 0.0479% |
| CCn1c(CN(C)C(=O)c2ccc(O)nc2)nc2ccccc21 | 10.2% |
| O=C(NCC1CCCO1)c1csc(Cc2ccccc2)n1 (stereo unspecified) | -110% |
| O=C(CCCc1ccccn1)N1CCSC2(CCCCC2)C1 | -3.71% |
| COc1cccc(-c2nnn(C3CCN(CC(F)(F)F)C3=O)n2)c1 (stereo unspecified) | 3.34% |
| N#CC1C(=O)Nc2c(cnn2C2CCCC2)C12CCCCC2 (stereo unspecified) | 8.46% |
| CCc1nc2n(n1)CCCC2NC(=O)Nc1cccc(F)c1F (stereo unspecified) | 2.39% |
| O=S1(=O)CCCN1Cc1coc(-c2cccs2)n1 | 17.5% |
| CCOc1ccc(CN2CCCC(c3nn(C)c(=O)n3CC)C2)cn1 (stereo unspecified) | -2.85% |
| Cc1c(C(=O)N2CCCC(O)(CN(C)C)CC2)c2cc(O)ccc2n1C (stereo unspecified) | -119% |
| CN(C)CCNC(=O)c1ccc(OC2CCN(CC3CC3)CC2)c(Cl)c1 | -6.26% |
| COC(=O)c1cccc(-c2c[nH]c(C)n2)c1 | -0.734% |
| CC(COc1ccccc1)NCc1nncn1C1CCCCC1 (stereo unspecified) | -4.23% |
| Cn1nnnc1SCCNC(=O)C1CCN(C(=O)C2CCC2)CC1 | -3.22% |
| CCCc1cc(C(=O)NCCC2=CCCCC2)[nH]n1 | -51.8% |
| CO[C@@H](C(=O)NC1CCOCC1)c1ccccc1 | -2.43% |
| CC(C)Nc1ccc(-c2ccnc3c2ccn3C)nn1 | -7.94% |
| CCn1c(CN2CCCC2)nnc1C1CCN(Cc2ccccn2)CC1 | 3.11% |
| O=C(NC1CC1)c1cccc(S(=O)(=O)NCCc2nc(C3CC3)no2)c1 | -0.714% |
| Cc1ccc2[nH]c(CN(C)c3cc(CCN)nc(C)n3)nc2c1 | 0% |

| Structure (SMILES) | cytotoxicity at 10 µM |
| --- | --- |
| CS(=O)(=O)N1CCN(C(=O)c2ccco2)[C@H]2CS(=O)(=O)C[C@H]21 | -6.69% |
| O=S(=O)(N1CCOCC1)N1CCCCC1CCn1cccn1 (stereo unspecified) | -0.302% |
| Cc1nn(C)c(C)c1CN(Cc1cccn1-c1cccnc1)C(C)C | -3.16% |
| Cc1noc(C)c1CN1C[C@@H](C(=O)O)[C@H](c2ccccc2)C1 | -9.04% |
| CCSc1ncc(-c2nccn2CCN(C)C)cn1 | 2.41% |
| OCc1cn([C@@H]2c3ccccc3C3(CCNCC3)[C@H]2O)nn1 | -3.45% |
| COc1ccccc1-c1ncc(CN2C[C@H](O)[C@@H](N3CCCC3)C2)s1 | -6.34% |
| Cc1cccnc1CN(C)c1ncnc2[nH]ccc12 | 4.77% |
| Cc1cnc(C(=O)N2CCc3c(nc(-c4ccncc4)[nH]c3=O)C2)cn1 | 8.62% |
| CCn1c(CN2CCCC2)nnc1C1CCN(Cc2ccncc2)CC1 | -0.384% |
| CCc1ncc(CN2CCCN(CC3CC3)C(C(C)C)C2)cn1 (stereo unspecified) | -6.03% |
| C=C(C)COc1ccccc1NC(=O)N1CCCCC1CO (stereo unspecified) | -8.06% |
| O=C1NCC2(CCCN(C(=O)Nc3cccc(-c4cscn4)c3)CC2)O1 (stereo unspecified) | -4.54% |
| CCn1cc(S(=O)(=O)N2CCC3(CCCN(CC4CCC4)C3=O)C2)cn1 (stereo unspecified) | 2.45% |
| CC(=O)C1(c2ccccc2)CCN(C(=O)CC2CNCCO2)CC1 (stereo unspecified) | -4.46% |
| NC(=O)CNC(=O)c1cc(Cn2cnc3ccccc32)[nH]n1 | -4.2% |
| CC(C)CS(=O)(=O)CC(=O)NC1CCCCNC1=O (stereo unspecified) | -3.03% |
| COc1cc(CNC(c2ccccc2)c2nccn2C)cc(OC)c1 (stereo unspecified) | -6.69% |
| COCc1ccccc1C(=O)N1CCCC1Cn1nc(C)cc1C (stereo unspecified) | -3.98% |
| Cc1ccc(CNC2CCCN(Cc3noc(C4CC4)n3)C2)s1 (stereo unspecified) | -6.01% |
| CCc1ccc(C(C)NC(=O)N2CCC(n3cncn3)CC2)cc1 (stereo unspecified) | -8.18% |
| CC(C(=O)NCCOc1ccc2c(c1)CCC2)n1cncn1 (stereo unspecified) | -1.58% |
| OC(CN1CCC(c2ccn[nH]2)CC1)c1ccccc1F (stereo unspecified) | -25.5% |

| Structure (SMILES) | cytotoxicity at 10 µM |
| --- | --- |
| CC(=O)NCCNC(=O)c1cnc(-c2ccc(C)cc2C)s1 | -7.95% |
| CNS(=O)(=O)c1ccc(CNC(=O)NCC2CCC2)cc1 | 6.26% |
| O=C(Cc1ccc2c(c1)CCO2)N1CCCC(n2cccn2)C1 (stereo unspecified) | 5.67% |
| COc1ccc(C(=O)N(C)Cc2cc(C)on2)c(OC)c1 | -11.3% |
| Cn1cnc2c(N3CCOCC3)nc(C3CCNCC3)cc21 | 2.98% |
| Cn1c2c(ccc1=O)CC(Nc1ncc(F)cn1)CC2 (stereo unspecified) | -143% |
| CN(C)C[C@@H]1OC[C@H]2CN(Cc3ccoc3)CC[C@H]21 | -131% |
| CCOC(=O)[C@]12CCCN(Cc3ccsc3)C[C@H]1CN(CCOC)C2 | -127% |
| CN(C)CCNC(=O)c1nc2c(o1)CN(C(=O)c1cccnc1)C2 | 0.109% |
| Fc1cnc(N2CC3(CCN(CC4CC4)C3)C2)nc1 | -2.73% |
| COCCN1CC[C@H]2CN(Cc3ccc(C)s3)C[C@@H]2C1=O | -3.72% |
| Cc1cccc(N2CCC3(CCCC(=O)N3)CC2)n1 | -3.8% |
| CN(C)C(=O)CN1C[C@H]2CCN(c3ncccn3)CC[C@H]2S1(=O)=O | 0.466% |
| O=C(NCC1CC1)[C@@H]1C[C@@H]2OCCN[C@@H]2C1 | -131% |
| CNC(=O)c1ccc2c(c1)C1(CCN(C(C)C)CC1)C(=O)N2 | 12.6% |
| O=C([C@@H]1CC[C@@H]2[C@@H](CCN2Cc2cccs2)O1)N1CCCCO1 | -2.33% |
| COCCN1C(=O)[C@@H]2CC[C@H]1CN(C(=O)Cc1ccc(O)c(Cl)c1)C2 | -4.26% |
| Cc1noc(C)c1CN1C(=O)[C@@H]2CC[C@H]1CN(Cc1ncc[nH]1)C2 | 5.85% |
| CNC(=O)c1cnc(C=Cc2ccc(O)c(OC)c2)s1 | 0.23% |
